NR2E3 ag-1 = agonists of human NR2E3 nuclear receptor; Q9Y5X4; CHO-S Gal4-NCOR/VP16-NR2E3 two-hybrid, luciferase; inhibition of corepressor binding, % at 3.98 µM; actives 0.35% (n = 360,000);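 active means inhibition above the mean of all tested compounds plus 3 SD, cut at about 70% in these data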;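 further: higher means lower luciferase signal from less NR2E3 corepressor binding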
HIF act = HIF pathway transcriptional activation; activation, % at 7.5 µM (by protocol); actives 0.32% (n = 300,000); U2OS HRE-luciferase reporter, luminescence; normalized: DMSO 0%, desferrioxamine 100%;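 active means mean activation of at least 10% of the iron chelator positive control signal, with at least half of replicates also reaching 10%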
TROY signal inh = inhibitors of TROY-dependent NF-kB signaling; inhibition, % at 10 µM; actives 0.98% (n = 360,000); Q293 LMP1-TROYcd NF-kB luciferase reporter, 4 h;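 active means compounds whose plate-normalised and pattern-corrected inhibition of the luciferase reporter signal at the single screening dose is 50% or more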
NR2E3 ag-2 = NR2E3 (human) agonism; GST-NR2E3/biotin-RetCOR TR-FRET, 1536-well; inhibition of corepressor binding, % at 4.78 µM; actives 0.12% (n = 320,000); AID 2300;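 active means percent inhibition above the cutoff of mean plus 3 SD of all tested compounds, set per screening campaign, cut at about 20% in these data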
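system = GST-tagged NR2E3 plus biotinylated RetCOR corepressor | input = 1.35 nM GST-NR2E3 | also added = 7 nM biotin-RetCOR | schedule = 5 h incubation at 4 °C | measured by = TR-FRET with europium anti-GST and streptavidin-D2, 340 nm excitation | read-out = percent loss of FRET ratio relative to control wells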
EBV LMP1 NFkB = Epstein-Barr LMP1 NF-kappaB reporter inhibition | AID 504558 | inhibition, % at 12.5 µM | actives 0.69% (n = 350,000) | LMP1-induced NF-kappaB luciferase reporter cells, luminescence; in the data active means inhibition above about 41%
NR2E3 ag confirm = NR2E3 (human) agonism, confirmation. shares compounds with NR2E3 ag-2. cell-free NR2E3 corepressor release, TR-FRET, 5 h. activation (reported as inhibition), % at 3.98 µM. actives 39% (n = 360). AID 2379; in the data active means activation above about 20%
PPARg-NCOR2 ctr = releases PPARgamma from NCOR2 in NR2E3 counter-screen. shares compounds with NR2E3 ag-2. TR-FRET PPARg-NCOR2 coregulator interaction, biochemical. inhibition, % at 3.98 µM. actives 45% (n = 360). AID 504787; in the data active means inhibition above about 20%
Numbers stand for hits; . = inactive; ? = inconclusive; / = not tested or not shown. Most compounds without a hit are left out; they make up all but 2% or so of the library.

SMILES | NR2E3 ag-1 | HIF act | TROY signal inh | NR2E3 ag-2 | EBV LMP1 NFkB | NR2E3 ag confirm | PPARg-NCOR2 ctr
CCOC(=O)COc1cc(Br)c(/C=N/Nc2ccccc2)cc1OC | . | . | . | 26 | . | . | .
O=C(NCc1cccnc1)C(=O)NCC1OCCCN1S(=O)(=O)c1cc(F)ccc1F (stereo not drawn) | . | / | . | / | . | / | /
O=C(O)CCc1ccc(-c2ccc(Br)cc2)o1 | . | . | . | 34.6 | . | 36.3 | 32.2
CSCc1c(C(=O)NCCc2ccccn2)oc2ccccc12 | . | . | . | . | . | / | /
S=c1[nH]c2ccccc2n2cccc12 | . | . | . | 29.3 | . | . | .
COc1ccc(S(=O)(=O)N2CCC(C(=O)NCCC(=O)Nc3ccc(Cl)cc3)CC2)cc1 | . | . | . | . | . | / | /
CCc1cccc(NC(=O)CCCCCC2NC(=O)NC2C)c1 (stereo not drawn) | . | . | . | 86 | . | 90 | 92
CC(Sc1cnc2ccccc2n1)C(=O)O (stereo not drawn) | . | . | . | 29.9 | . | . | .
CCc1nc2ccc(C(=O)N3CCN(C(=O)c4ccco4)CC3)cn2c1N(C)CCC(C)C | . | / | . | / | / | / | /
CC1(C)CC(=O)C=C(c2ccc(COC(=O)C3CC3)cc2)C1=O | . | / | . | / | . | / | /
CCc1cc2cc(C(=O)Nc3ccc(C)cc3)sc2s1 | . | . | . | 33 | . | 20 | 23
CCC1(CC)Cc2ccccc2-c2[nH]c(=S)[nH]c(=O)c21 | . | . | . | . | . | / | /
O=C(CC1CC2CCC1C2)N1CCN(S(=O)(=O)c2ccc(F)cc2)CC1 (stereo not drawn) | . | / | . | / | . | / | /
Cc1nc2ccc(Br)cc2c(-c2ccccc2)c1C(=O)O | . | . | . | 47 | . | 59 | 54
CCOC(=O)[C@H]1[C@H]2COc3ccc(OC)cc3[C@@H]2N2C(=O)c3cc(C)ccc3NC(=O)[C@@]12C | . | / | . | . | . | / | /
Cc1onc(-c2ccccc2)c1C(=O)Nc1nnc(C(C)C)s1 | . | . | . | . | . | / | /
Cc1cc(C(=O)OCC(=O)c2ccc(Br)s2)no1 | . | . | . | 25 | . | . | .
Cc1ccc(C2C(C#N)=C(N)SC(N)=C2C#N)o1 | / | . | / | 32 | / | 24 | 35
c1ccc(-n2ncc3c2ncn2nc(-c4ccco4)nc32)cc1 | . | / | . | 47.8 | . | . | 58.9
Cc1cc(C(=O)OCC(N)=O)c(C)n1-c1ccccc1 | . | . | . | . | . | / | /
CC(C)CCOc1ccc(C(=O)NCC(c2cccs2)N2CCOCC2)cc1 (stereo not drawn) | . | . | . | . | . | / | /
CCc1ccc(NC(=O)CCCN2C(=O)C3CC=CCC3C2=O)cc1 (stereo not drawn) | . | . | . | . | . | / | /
COc1ccc(C(O)c2ncc(-c3ccccc3C)[nH]2)cc1 (stereo not drawn) | . | / | . | / | / | / | /
CC(C)N(C(=O)COC(=O)c1ccccc1C(=O)c1ccc(Cl)c([N+](=O)[O-])c1)C(C)C | . | . | 74.2 | . | . | / | /
COc1ccc(CCC(C)NCc2cccc(Br)c2)cc1 (stereo not drawn) | . | . | . | . | . | / | /
SMILES | NR2E3 ag-1 | HIF act | TROY signal inh | NR2E3 ag-2 | EBV LMP1 NFkB | NR2E3 ag confirm | PPARg-NCOR2 ctr
C=CCn1cc(C(=O)N2CCN(C)CC2)c(=O)c2cc(S(=O)(=O)N(CC)CC)ccc21 | . | . | . | . | . | / | /
Cc1ccc(CNC(=O)c2cc3c(s2)CN(Cc2ccccc2)C3)cc1 | . | . | . | 20.5 | . | . | .
O=C(Cc1ccc2c(c1)OCCO2)Nc1cc(C(F)(F)F)ccc1N1CCOCC1 | . | / | . | / | . | / | /
Cc1oc(-c2ccc(Cl)cc2)cc1C(=O)/C(C#N)=C/Nc1cccc(OC(F)(F)F)c1 | . | 43.3 | . | . | . | / | /
Cc1cc(-c2ccc(Cl)cc2)c(C#N)c(N)n1 | . | . | . | 38.9 | . | 26.3 | 25.7
COc1cccc(/C=N/NC(=O)C(=O)N/N=C/c2cccc(OC)c2O)c1O | . | / | . | / | . | / | /
Cc1ccc(N(CC(=O)NCC2CCCO2)S(=O)(=O)c2ccccc2)c(C)c1 (stereo not drawn) | . | . | . | . | . | / | /
CCOC(=O)CCCc1sc(N)nc1-c1[nH]c(=O)[nH]c1C | . | . | . | 47.9 | . | . | .
O=[N+]([O-])c1cccc(S(=O)(=O)Nc2ccc(S(=O)(=O)NCC3CCCO3)cc2)c1 (stereo not drawn) | . | . | . | . | . | / | /
COC(=O)c1cc2sc(Cl)cc2n1Cc1nc(-c2ccccc2)oc1C | . | . | . | 25 | . | . | .
CN(Cc1c(F)cccc1Cl)C(=O)c1cccc(S(=O)(=O)N2CCN(Cc3ccccc3)CC2)c1 | . | / | . | / | . | / | /
Cn1cc(Cl)c(-c2n[nH]c(=S)n2-c2ccccc2)n1 | . | . | . | 26.9 | . | . | .
CCN(CC)C(=O)C1=C(C)N(Cc2ccccc2)C(=O)C(CC(=O)NCC2CCCCC2)C1 (stereo not drawn) | . | / | . | / | . | / | /
O=[N+]([O-])c1ccc(N=Cc2ccc(Br)c([N+](=O)[O-])c2)cc1 | . | ? | . | . | . | / | /
COc1cccc(CNC(=O)CCCn2c(=S)[nH]c3cc4c(cc3c2=O)OCO4)c1 | . | 29 | . | 26 | . | 31 | 36
Cc1ccc(C(=O)C2=C(O)C(=O)N(CCCn3ccnc3)C2c2ccc(OC(C)C)cc2)o1 (stereo not drawn) | . | . | . | 28.5 | . | . | .
C=CCSc1nc(-c2ccccc2)c(C#N)c(=O)[nH]1 | . | . | . | 21.7 | . | . | 41.1
O=C(NC(=O)c1ccccc1)Nc1cccc(S(=O)(=O)N2CCCCC2)c1 | . | . | . | . | . | / | /
Cc1ccc(C(=O)C2=C(O)C(=O)N(Cc3cccnc3)C2c2ccc(OC(C)C)cc2)o1 (stereo not drawn) | . | . | . | 21.7 | . | . | .
CN1/C(=C/c2cccc[n+]2CCO)Sc2ccccc21 | . | . | . | . | . | / | /
Cn1c2ccccc2c(=O)c2c(=O)n(Cc3ccco3)c(-c3ccc(F)cc3)nc21 | . | . | . | 34.5 | . | . | .
CCCCc1nnc(NC(=O)CSc2nc(O)c(Cc3ccccc3)c(=O)[nH]2)s1 | . | . | . | 25.9 | . | . | .
O=C(Nc1ccccc1C(=O)N1CCN(Cc2ccccc2)CC1)c1ccccc1 | . | . | . | . | . | / | /
CCOC(=O)c1c(NC(=O)CSc2nnc(Cc3ccccc3)o2)sc(C(C)=O)c1C | . | . | . | 32 | . | . | .
CC1NC(=O)NC1CCCCCC(=O)Nc1ccc(F)c(Cl)c1 (stereo not drawn) | . | . | . | 90 | . | 88 | 91
CC(C)C1Cc2ccccc2-c2[nH]c(=S)[nH]c(=O)c21 (stereo not drawn) | . | . | . | 20 | / | 21 | 26

Assay outcomes: PubChem BioAssay, several laboratories
